PMI act satM6P: activators of human phosphomannose isomerase at near-saturating mannose 6-phosphate; coupled PMI enzyme assay, resazurin fluorescence, 20 min; active compounds read high; 1 = untreated enzyme, 0 = substrate-free blank; activation factor at 20 µM; actives 0.34% (n = 190,000); AID 1216;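 active = activation factor of 2 or more at 20 µM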
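Material: human phosphomannose isomerase with PGI, G6PDH, diaphorase coupling enzymes. Quantity: 15 ng/mL PMI. Medium: HEPES pH 7.4 buffer with MgCl2 and Tween-20. Reagent: Near-saturating mannose-6-phosphate, 1.0 mM. Compound: 20 µM single dose. Times: enzyme reaction with compound 20 min at room temperature. Detection: resorufin fluorescence at Ex 544/Em 590 nm.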
PMI act: phosphomannose isomerase (human) activation. purified human PMI, coupled resazurin fluorescence, 20 min; active compounds read high; 1 = vehicle control, 0 substrate-free wells. actives 0.005% (n = 190,000). P34949. activation factor at 20 µM;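 active = activation factor of 2 or more at 20 µM, relative to plate controls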
GSH fluor: compound fluoresces at 488/530 nm on GSH beads; actives 0.25% (n = 190,000); GSH beads flow cytometry, compound fluorescence 488/530 nm; active compounds read high; fluorescence (KMESF) at 10 µM; in the data active = fluorescence above about 89;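 note: glutathione beads carrying GST-tagged Bcl family fusion proteins plus one bare bead set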
Diaph act CS: activates diaphorase or chemically reduces, flagging diaphorase assay artifacts | Diaphorase/resazurin coupled assay, resorufin fluorescence, 16 min; active compounds read high; 1 = vehicle wells, 0 = NADH-free wells | activation factor at 20 µM | actives 0.005% (n = 190,000) | AID 1229;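 active = diaphorase activity raised at least twofold by the compound at 20 µM; inactive = activation factor below 2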
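Material: Purified diaphorase enzyme from Clostridium kluyveri | Buffer or medium: 50 mM HEPES pH 7.4 with 4.542 mM MgCl2, 0.005% Tween 20 | Times: 16 min enzyme reaction, ambient temperature | Signal: Red resorufin fluorescence at 544/590 nm excitation/emission | Measure: Increased resorufin signal from activators or reducing compounds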
p47phox inh: p47phox (human) inhibition; actives 0.53% (n = 220,000); p47phox/p22phox peptide binding, fluorescence polarization, 2 h; P14598; inhibition, % at 24.7 µM;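 active = inhibition above about 30%, limit read from the data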
Target sequence (P14598 whole entry, looked up): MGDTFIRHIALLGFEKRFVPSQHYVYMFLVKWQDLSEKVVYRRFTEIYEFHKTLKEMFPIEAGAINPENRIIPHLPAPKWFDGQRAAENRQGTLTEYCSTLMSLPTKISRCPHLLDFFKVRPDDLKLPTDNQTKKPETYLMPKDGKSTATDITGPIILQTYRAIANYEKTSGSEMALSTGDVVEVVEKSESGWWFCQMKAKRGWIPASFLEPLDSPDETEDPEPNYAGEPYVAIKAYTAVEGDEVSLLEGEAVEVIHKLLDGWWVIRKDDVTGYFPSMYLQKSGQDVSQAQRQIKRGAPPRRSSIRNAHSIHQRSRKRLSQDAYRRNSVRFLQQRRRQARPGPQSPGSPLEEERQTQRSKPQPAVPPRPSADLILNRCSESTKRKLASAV
Avidin fluor: avidin bead compound fluorescence profile; Avidin beads, compound fluorescence 488/530 nm, flow cytometry; active compounds read high; actives 0.38% (n = 220,000); fluorescence (KMESF) at 10 µM; AID 1775; in the data active = fluorescence above about 47
Each line names hits and unclear results; the compound was inactive in the other large screens. Shown are actives, neighbours in structure and some others; about 1.4% of the full set was active somewhere.

O=C(Nc1nc(-c2ccccc2)c(-c2ccccc2)s1)c1ccc(S(=O)(=O)N2CCCC2)cc1	none
O=C(CSc1nnc(SCc2ccc(Cl)cc2)s1)N/N=C/c1c[nH]c2ccccc12	p47phox inh 43
O=C(CS(=O)(=O)Cc1ccccc1)Nc1nc2ccccc2s1	p47phox inh 56
Oc1ccc(/C=N/Nc2ccccc2)cc1	PMI act satM6P 2.5
Cc1ccc(/C=N/NC(=O)Cn2cnc3ccccc32)cc1	none
FC(F)(F)c1nc(SCc2ccc(Cl)cc2Cl)n[nH]1	none (no result: PMI act satM6P, PMI act, GSH fluor, Diaph act CS)
O=C1CC(N2CCC(c3nc4ccccc4o3)CC2)C(=O)N1Cc1cccs1 (centres undefined)	none
CCOC(=O)C1=C(O)c2ccccc2C(=O)/C1=C\c1ccc(C)cc1	p47phox inh 57
Cn1nc(CC(=O)Nc2ccc(N3CCN(C(=O)OC(C)(C)C)CC3)cc2)c2ccccc2c1=O	p47phox inh 31
Cc1nc2ccccc2nc1N/N=C/c1ccc(O)cc1	none (no result: PMI act satM6P, PMI act, GSH fluor, Diaph act CS)
Cc1nn(Cc2cccc(Oc3ccccc3)c2)c(C)c1NC(=O)NC12CC3CC(CC(C3)C1)C2	none
Cc1ccccc1NC(=O)C12CC3CCC1(C)C3(C)CO2 (centres undefined)	none
CCCCCCOc1ccc(/C(C)=N/NC2=NCCN2)cc1[N+](=O)[O-]	p47phox inh 51
O=C(Cn1cc2c(n1)CCCCC2)NCc1ccccc1	none
CCN1CCN(Cc2ccc(NC(=O)c3cc(NC(=O)c4cc5cccc(OC)c5o4)cc(OC)c3)cc2C(F)(F)F)CC1	p47phox inh 56.7 (no result: PMI act satM6P, PMI act, GSH fluor, Diaph act CS)
COc1ccc(NC(=O)CSc2nnc(CNC(=O)c3ccco3)o2)cc1	none
COc1ccccc1N(Cc1cc(=O)[nH]c2ccccc12)C(=O)c1ccccc1	none (no result: PMI act satM6P, PMI act, GSH fluor, Diaph act CS)
CN1C(=O)C(C(=O)Nc2ccccc2F)c2ccccc21 (centres undefined)	none
Clc1ccc(/C=N/Nc2nc(Cl)nc3ccccc23)cc1	p47phox inh 70
CC(C)CC(c1nnnn1CCc1ccccc1)N1CCC(C(N)=O)CC1 (centres undefined)	none
N#Cc1cc2c([nH]c1=S)CCCCCC2	PMI act satM6P 2.1
CS/C(=N\S(=O)(=O)c1cccs1)NC(=O)CSc1nc2ccccc2s1	PMI act satM6P 2.4
O=C(Oc1ccc(Br)cc1)c1cncc(Br)c1	Avidin fluor 89
Cc1cc(C)c2nc(C(F)(F)F)nc(N3CC(C)OC(C)C3)c2c1 (centres undefined)	p47phox inh 45
CN1c2ccccc2C(C)(C)C12CCCC(=O)N2 (centres undefined)	PMI act satM6P 2
Oc1ccccc1CNCCCNCc1ccccc1O	none
Cc1ccc(C)c(NC(=S)NCc2ccc3[nH]c4c(c3c2)CCCC4)c1	none
CCOC(=O)C(=O)NNc1cccc(C)c1C	PMI act satM6P 2.2
CCOC(=O)c1c(C)n(-c2ccc(C)cc2)c2ccc(OCC(O)CN3CCN(C)CC3)cc12 (centres undefined)	p47phox inh 54.0
CC1=C(C(=O)Nc2ccccc2C)C2(CCCCC2)C(C(N)=O)C(=S)N1 (centres undefined)	PMI act satM6P 2
COc1ccccc1Nc1nc(N)nc(CCl)n1	none (no result: PMI act satM6P, PMI act, GSH fluor, Diaph act CS)
COc1ccccc1-c1ccc(/C=C2/C=C(C)OC2=O)o1	PMI act satM6P 2
CSc1snc(SCC(N)=O)c1C#N	none
CC(=O)Oc1ccc(C(=O)[C@H]2[C@H]3C(=O)N(c4ccc5ccccc5c4)C(=O)[C@H]3[C@@H]3C=CC=NN32)cc1	PMI act satM6P 2.1
c1ccc2c(c1)ccc1ncccc12	none
O=C(NN=C1CCCC1)C1COc2ccccc2O1 (centres undefined)	none
CCOC(=O)C(NC(C)=O)(Nc1cccc(F)c1)C(F)(F)F (centres undefined)	none
Clc1ccc(/C=N/Nc2nnc(Cl)c3ccccc23)cc1	none

Compound activity as filed in PubChem BioAssay.
